Tested on: MS2 coat protein
Experiment: apparent Kd, MS2 coat protein; higher = weaker binding; RNA-MaP array; FMN 200 µM where present
Procedure, shortened: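 In 100 mM Tris-HCl pH 7.5, 80 mM KCl, 4 mM MgCl2, BSA, DTT, yeast tRNA and Tween-20, SNAP-549-labelled MS2 coat protein was titrated from 0.7 or 1.5 nM, doubling to 3 µM, over designs transcribed by stalled E. coli RNA polymerase on Illumina sequencing-chip clusters. This was done first without ligand, then with ligand held constant. After green signal was normalised to red-channel RNA signal and control-cluster median Fmax, the apparent Kd was taken as the median of filtered per-cluster binding-curve fits.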

[1] = designed as: ON switch for flavin mononucleotide, no ligand
[2] = ligand present: flavin mononucleotide, designed as: ON switch for flavin mononucleotide
[3] = designed as: OFF switch for flavin mononucleotide, no ligand
[4] = ligand present: flavin mononucleotide, designed as: OFF switch for flavin mononucleotide

Sequence: UAUUUUAACUAAGGAUAUCUAUAUUAAUUUGAAACAUGAGGAUCACCCAUGUUCAUGGGUUUAUAAGAGAAGGUAGAUGAAUAA
- apparent Kd [1]: 48.7 nM
- apparent Kd [2]: 20.7 nM

Sequence: GCCUCAGAAUUAAUUGUGAGAAGCAGAAGGCUAUAUCUCAUGUUAAACAUGAGGAUCACCCAUGUAGAGGAUAUGCUAUUACAG
- apparent Kd [3]: 58.9 nM
- apparent Kd [4]: 282 nM

Sequence: GUUAUAGGAGGAUAUACAUGAGGAUCACCCAUGUCUCACCCAUGGCAACGAACCUAUUGUAGAAGGCUUGAAGA
- apparent Kd [3]: 74.5 nM
- apparent Kd [4]: 182 nM

Sequence: UUAUGAGCGAUAGGAUAUACUGAGAUUGAAUGGGUAGAAGGAUCGAUCGUGUGGAAGACAUGAGGAUCACCCAUGUUACGGGCC
- apparent Kd [1]: 56 nM
- apparent Kd [2]: 166 nM

Sequence: GUGAGGUCAGGAUAUGCAUGGCGGGACUUGCGUCGUGGCGUGGAGAAGGGACAUGAGGAUCACCCAUGUGGAGU
- apparent Kd [3]: 87.6 nM
- apparent Kd [4]: 49.5 nM

Sequence: GUAAAGUGAGGAUAUGGUAAAGUAAUUAUUUAGUAAGUAAUCCAGAAGGCACAUGAGGAUCACCCAUGUAAAUG
- apparent Kd [3]: 31.3 nM
- apparent Kd [4]: 36.8 nM

Sequence: AGAGAAUAGGUAGGAUAUCUUAAUAGAAAGAAUAGAGAAGGACCACAUGAGGAUCACCCAUGUGAUGUCUUGAGACUACAUGGU
- apparent Kd [3]: 16.4 nM
- apparent Kd [4]: 19.4 nM

Sequence: CCCGCGAUGUCAGGAUAUAGUCGGAGGUGCAGACUAGAAGGGACAUGAGGAUCACCCAUGUGCGUGAACAUUUGAAACCCGGGU
- apparent Kd [3]: 40.4 nM
- apparent Kd [4]: 153 nM

Sequence: GGUGCGUAUGUGAGGAUAUGCUGGUCCUUGGCUCGGCAGAAGGCACAUGAGGAUCACCCAUGUGGUGUCGUACA
- apparent Kd [3]: 112 nM
- apparent Kd [4]: 50.9 nM

Sequence: AAAAAGUCAGGAUAUCCAAAAAAAAAAAAAAAAAAAAAAAAGGAGAAGGGACAUGAGGAUCACCCAUGUAAAAA
- apparent Kd [3]: 77.9 nM
- apparent Kd [4]: 85.3 nM

Sequence: CUGAGGUCAGGAUAUGCAUGGCGGGACUUGCGUCGUGGCGUGCAGAAGGGACAUGAGGAUCACCCAUGUGGAGC
- apparent Kd [3]: 86.7 nM
- apparent Kd [4]: 249 nM

Sequence: GGUACUCAAAGAGUACAAGGUCGAACAUGAGGAUCACCCAUGUAGGAUAUGCUAAGCAAGAAGUAGCAGAAGGACAUGUGCAGC
- apparent Kd [3]: 17.7 nM
- apparent Kd [4]: 59.5 nM

Sequence: UCAGGCUUCGAGAAGGACAUGAGGAUCACCCAUGUGCGUGUGAAGCAGCCGUGAGGCUGCAUCAUGUAGGAUAUCGGAGUCUGC
- apparent Kd [3]: 82 nM
- apparent Kd [4]: 418 nM

Sequence: ACGACGAAAGUCGAACGAUGUAGCAGAAGGACAUGAGGAUCACCCAUGUAAAAUGUAACAGCCAUGUAGGAUAUGCUACAUCGA
- apparent Kd [3]: 31.3 nM
- apparent Kd [4]: 238 nM

Sequence: GGGCUGGGAGGAUAUUCAUUGGGAAACAUGAGGAUCACCCAUGUGAUAUAAGGGAAAUCCGGAGAAGGCUCGGUUC
- apparent Kd [3]: 18.1 nM
- apparent Kd [4]: 18.8 nM

Sequence: AAAUGCAUAAAGGACACAUGAGGAUCACCCAUGUUUCUGUUCAAGGAUAUGAGGUGAAUGAUCCGUCAGAAGGUGAACUUGCUU
- apparent Kd [1]: 180 nM
- apparent Kd [2]: 400 nM

Sequence: GCAUACAUUCGAGGAUAUCGGUGAACAAAUUAACGAGAAGGCGAUAUAAUUUUUAAACUUAUUGACAUGAGGAUCACCCAUGUA
- apparent Kd [1]: 23.2 nM
- apparent Kd [2]: 20.8 nM

Sequence: CAGUACUGAGGAUAUACAUGAGGAUCACCCAUGUGUUCCUUGUAGGAUAUGCGCAAAAGUAGAAGGCAGAAGGACAUGUGCCUA
- apparent Kd [3]: 7.48 nM
- apparent Kd [4]: 6.45 nM

Sequence: AUUUUAACAUAGGAUAUCGAAUUUAUUAUUUAACGAGAAGGAUGAACAUGAGGAUCACCCAUGUGGUAUCAUGG
- apparent Kd [3]: 217 nM
- apparent Kd [4]: 93.6 nM

Sequence: AUCAGCUCGUCAGGAUAUACGUCACUGCGUAAGCAGUGUGGUAAGAUCACAUGAGGAUCACCCAUGUAGAAGGGACGAGCUGAU
- apparent Kd [3]: 12.9 nM
- apparent Kd [4]: 288 nM

Sequence: AAUAAUUAGUAAGGAUAUACUAGUGAUUAGCUUGUAGAAGGUACAGUCUUAUGUAUAACAAAUUAACAUGAGGAUCACCCAUGU
- apparent Kd [1]: 8.8 nM
- apparent Kd [2]: 8.1 nM

Sequence: GAUCUGAUAGGAUAUACAUGAGGAUCACCCAUGUGCGAGCUAGCGAAAGCUAGCUCAGGUAGAAGGGUCAGAUC
- apparent Kd [3]: 12 nM
- apparent Kd [4]: 15.5 nM

Sequence: GCACUUAGAGAGGUACCGUUACGAACAUGAGGAUCACCCAUGUAGGAUAUGCUAAUAGUAUUGAAGCAGAAGGACACUAAGUGC
- apparent Kd [3]: 7.21 nM
- apparent Kd [4]: 30.4 nM

Sequence: UUGUUAGGGAGAGGAUAUUGACAUGAGGAUCACCCAUGUAUUUGGGAGUGUUUACUGAAUUCUCACGAGAAGGCUUACAAAUUU
- apparent Kd [3]: 584 nM
- apparent Kd [4]: 534 nM

Sequence: CCUAAGGACACAGGAUAUAGCGUCGUGGCUGGGCUCCAACGGCGAGCGGCGCUAGAAGGGUGACCACAUGAGGAUCACCCAUGU
- apparent Kd [1]: 522 nM
- apparent Kd [2]: 150 nM

Sequence: UUUAGUUGCGGGCAGGAUAUGUAUUAAAAUACAUGAGGAUCACCCAUGUGCGGGUGUAACACCCGACAGAAGGGCCAAUCGCGAC
- apparent Kd [1]: 388 nM
- apparent Kd [2]: 28.6 nM

Sequence: ACGUUUUAUGCAGGAUAUUGACUUAUAUUUAAACAAGAAGGGCAAUACAUGAGGAUCACCCAUGUUAUCAUGGUAUUUAAGUUC
- apparent Kd [3]: 82.2 nM
- apparent Kd [4]: 53.9 nM

Sequence: AAUAUACAUGAGGAUCACCCAUGUUUUGGUGUAUGAGGAUAUAAAAACAAUUACAUAAAAUUAGAAGGCAUAACUA
- apparent Kd [1]: 28.2 nM
- apparent Kd [2]: 24 nM

Sequence: UUGGCGCGAUCCUUGGUCUCACAUGAGGAUCACCCAUGUAGAGAGGAUAUGCAUAGGGCCCAAUGGCAGAAGGCUCUACAUGAG
- apparent Kd [3]: 67.1 nM
- apparent Kd [4]: 71.2 nM

Sequence: AACGCCAGUGAGAAGGCAUGUUCACAUGAGGAUCACCCAUGUAUACUCAUGAGGAUAUCAAAUGCGGACCAAAAUAAAAUAAGA
- apparent Kd [1]: 464 nM
- apparent Kd [2]: 26.6 nM

Sequence: CUGUUUUUCGCAGGAUAUGCUCCUCCUUUAUUAGCAGAAGGGCGUUAAACAUGAGGAUCACCCAUGUAUGGUAAUGACAUUUUC
- apparent Kd [3]: 33.6 nM
- apparent Kd [4]: 209 nM

Sequence: CGGCAAGUCACAGGAUAUGGUGAUGUACAUGAGGAUCACCCAUGUCCGUCUUCUCUCACAAGAUGCCAGAAGGGUGACUCCCGG
- apparent Kd [1]: 852 nM
- apparent Kd [2]: 120 nM

Sequence: CCUUAGUAAGGAUAUCAGCUUAUAGAGUUGGUAAUGAGAGCUGAGAAGGUACAUGAGGAUCACCCAUGUUAGUU
- apparent Kd [3]: 21.1 nM
- apparent Kd [4]: 35.1 nM

Sequence: CAGUCUACAGGAUAUACAUGAGGAUCACCCAUGUGUAUCAACCUUCUGUAAUCCACAUGUAGAAGGGUAGACUG
- apparent Kd [3]: 14.8 nM
- apparent Kd [4]: 13.5 nM

Sequence: GGACAUGUCGUUUACAUGAGGAUCACCCAUGUCGAUGGACAUGAGGAUAUCGAUACGAAUCGUAUCGAGAAGGCAUGCAUGUCC
- apparent Kd [1]: 42.8 nM
- apparent Kd [2]: 18.5 nM

Sequence: AAAUAGUCAGGAUAUACAUGAGGAUCACCCAUGUAAACUUUUAGUUUAAUUUGAAUGUGUAGAAGGGACAUUAA
- apparent Kd [3]: 28.1 nM
- apparent Kd [4]: 33 nM

Sequence: UGAGCAUCAGGAUAUAUGUGGCGACCGUGAGGUCGAAGGUUACAUGAGGAUCACCCAUGUAGAAGGGAUGUUCU
- apparent Kd [3]: 62.6 nM
- apparent Kd [4]: 203 nM

Sequence: UUAAAUCAUGUAGGAUAUGCAUGGCGAAGCUACGCAGAAGGACAUGAGGAUCACCCAUGUUAAAGCGACCGAGUUCGGUUGCAA
- apparent Kd [3]: 124 nM
- apparent Kd [4]: 214 nM

Sequence: CGCUCAGAGAACGAUACGAAUAGACAUGAGGAUCACCCAUGUAGAAGGACAACGGAAUAAACGUUGUAGGAUAUACAUUUAGCG
- apparent Kd [3]: 24.6 nM
- apparent Kd [4]: 52.6 nM

Sequence: AAAAGACAUGAGGAUCACCCAUGUAAAAACGUGGGAGGAUAUGUAUGGAAACCAGACUGUACAGAAGGCCUUUGUC
- apparent Kd [1]: 138 nM
- apparent Kd [2]: 164 nM

Sequence: UUUUAGGAAGGAUAUACAUUUUUUUUAUUAUCCUCAUUAUUACAUGAGGAUCACCCAUGUAGAAGGUCCAUUUU
- apparent Kd [3]: 172 nM
- apparent Kd [4]: 137 nM

Sequence: GGGUACAUCGGAGGAUAUCAUGGAAAUACAUGAGGAUCACCCAUGUCGAUGGAGACAUCGGAGAUUGAGAAGGCCGAUGUACCG
- apparent Kd [1]: 27.3 nM
- apparent Kd [2]: 6.38 nM

Sequence: AAAGAAAGGUCAGGAUAUCCGUUAGUCGCGCAAGGAGAAGGGACCUCAUGGGUGCUGACACAUGAGGAUCACCCAUGUAAAAUA
- apparent Kd [3]: 65.5 nM
- apparent Kd [4]: 23.1 nM

Sequence: CACCGUUACCUAGGAUAUAGUACAUGAGGAUCACCCAUGUAAUAAAUGAGAAUUUCGGAUGUAUGCUAGAAGGAGGAAAUCGGC
- apparent Kd [3]: 39 nM
- apparent Kd [4]: 40.2 nM

Sequence: AACUGACAUGAGGAUCACCCAUGUCAGGAUAUGAUUUGACGAAAUAAAACACGUCAUAUCAGAAGGGACAUGGA
- apparent Kd [3]: 26.5 nM
- apparent Kd [4]: 48.6 nM

Sequence: CGCUAGUCAGGAUAUACGAACAUGUCACCAGACGUGAAGGGACAUGAGGAUCACCCAUGUAGAAGGGACUAGCA
- apparent Kd [3]: 90.5 nM
- apparent Kd [4]: 267 nM

Sequence: GUAACUCAUGUAGGAUAUGCAUGGCGAAGCUACGCAGAAGGACAUGAGGAUCACCCAUGUUCUAGCGUCUGGAUACAGAUGCAA
- apparent Kd [3]: 85.7 nM
- apparent Kd [4]: 327 nM

Sequence: GUCCUCUCUGAGGAUAUUAUCCGGUCCGAUUGAUAAGAAGGCAGUACAUGAGGAUCACCCAUGUGGGUCGUCUG
- apparent Kd [3]: 37.4 nM
- apparent Kd [4]: 111 nM

Sequence: GGAUGACAAAGUCAUCCUAUUCGAACAUGAGGAUCACCCAUGUAGGAUAUGCUACUCAAAGAGUAGCAGAAGGACAUGUGCCUU
- apparent Kd [3]: 32.6 nM
- apparent Kd [4]: 178 nM

Sequence: UCAAAUGCCGUAGGAUAUAAUGUGCGCCGUCCGUGAGAUGUAAAUUGACAUGAGGAUCACCCAUGUUAGAAGGGCGGCAUCAGC
- apparent Kd [3]: 5.88 nM
- apparent Kd [4]: 5.92 nM

Sequence: AAGUCUGUACGAGGAUAUCAGUUGUAUCUAAAUUCAACAUGAGGAUCACCCAUGUUGCAAUAGGGUGAGAAGGCGUGUGGGCAA
- apparent Kd [1]: 70.1 nM
- apparent Kd [2]: 21.6 nM

Sequence: GCGAUUAAGUAGAAGGUACAAUAUAUAUCAUUGUAAGGAUAUACUUACAUGAGGAUCACCCAUGUUAAAGGAUAUAAUAAUCGC
- apparent Kd [1]: 9.08 nM
- apparent Kd [2]: 8.98 nM

Sequence: CCGGAAACGGGUAGCUGACAUGAGGAUCACCCAUGUGUUACACAGGAUAUGGAUCCUAAUUGGAUCCAGAAGGGUGUCAGCUAC
- apparent Kd [1]: 220 nM
- apparent Kd [2]: 36.5 nM

Sequence: AUUGUAGUUGUGAGGAUAUCGUUGAUUUUUUGAAACGAGAAGGCACAUGAGGAUCACCCAUGUAAGUUGUAGGU
- apparent Kd [3]: 80.6 nM
- apparent Kd [4]: 315 nM

Sequence: GCGAUUGCGUAGAAGGUACAAUUUAAUACAUUGUAAGGAUAUACUUACAUGAGGAUCACCCAUGUUAAUGGAAUUUGCAAUCGC
- apparent Kd [1]: 16.7 nM
- apparent Kd [2]: 10.8 nM

Source: the EternaBench riboswitch data
